pIC50: −log10 of the molar value.
Tests used:
LS174T [1] = assay: Parent […] tested for the cytotoxicity in LS174T cells; format: functional, cell-based; details: Homo sapiens
LS174T [2] = assay: Tested for the cytotoxicity in LS174T cells before activation by enzyme nitroreductase/NADH; format: functional, cell-based; details: Homo sapiens
Method in brief: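 LS174T adenocarcinoma cells were seeded at 2000 cells/well and treated with various prodrug concentrations for 1 h without enzyme. They were washed and incubated for 3 days. IC50 is the dose inhibiting growth by 50% relative to drug-free controls.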

LS174T [3] = assay: The compound was evaluated for Activation Factor; format: functional, Homo sapiens
LS174T [4] = assay: Tested for the cytotoxicity in LS174T cells after activation by enzyme nitroreductase/NADH; format: functional, cell-based; details: Homo sapiens
Method in brief: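 Human adenocarcinoma LS174T cells were seeded at 2000 cells/well and exposed to a range of prodrug concentrations together with nitroreductase and NADH cofactor for 1 h. Cells were washed and grown for 3 days. IC50 is the prodrug dose giving 50% growth inhibition versus drug-free controls.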

LS174T [5] = assay: Tested for the cytotoxicity in LS174T cells; 0.001-0.01; format: functional, cell-based; details: Homo sapiens

Row | SMILES | pIC50 (LS174T [1]) | pIC50 (LS174T [2]) | Activation Factor (LS174T [3]) | pIC50 (LS174T [4]) | pIC50 (LS174T [5])
1 | COc1cc2c(cc1OCCCOc1cc3c(cc1OC)C(=O)N1CCC[C@H]1[C@H](O)N3C(=O)OCc1ccc([N+](=O)[O-])cc1)N(C(=O)OCc1ccc([N+](=O)[O-])cc1)[C@@H](O)[C@@H]1CCCN1C2=O | 9.30 | 3.67 | 15.7 | 4.86 | –
2 | COc1cc2c(cc1OCc1ccccc1)N(C(=O)OCc1ccc([N+](=O)[O-])cc1)[C@@H](O)[C@@H]1CCCN1C2=O | 8.10 | < 3.30 | >100 | 5.30 | –
3 | C/C=C1/C[C@H]2[C@H](O)N(C(=O)OCc3ccc([N+](=O)[O-])cc3)c3cc(OCc4ccccc4)c(OC)cc3C(=O)N2C1 | 9.00 | 4.06 | 13.5 | 5.19 | –
4 | C/C=C1/C[C@H]2C=Nc3cc(OCc4ccccc4)c(OC)cc3C(=O)N2C1 | – | – | – | – | 8.00

Source: ChEMBL document CHEMBL1133066, “Design and synthesis of novel pyrrolobenzodiazepine (PBD) prodrugs for ADEPT and GDEPT” (Bioorg Med Chem Lett, 2000)
